Laboratory results: ChEMBL document CHEMBL4028873, “The Discovery of a Dual TTK Protein Kinase/CDC2-Like Kinase (CLK2) Inhibitor for the Treatment of Triple Negative Breast Cancer Initiated from a Phenotypic Screen” (J Med Chem, 2017)
Calls of active or inactive are those of the source. The rule behind the calls is not given here.

Key:
[1] = system: BT-474; assay: Cytotoxicity against human BT474 cells assessed as reduction in cell viability after 3 days by CellTiter-Glo assay; format: cell-based; conditions: BT-474, 72 h
[2] = system: CAL-51; assay: Cytotoxicity against human CAL51 cells assessed as reduction in cell viability after 3 days by CellTiter-Glo assay; format: functional, cell-based; conditions: CAL-51, 72 h
[3] = system: Mus musculus; assay: Toxicity in SCID mouse xenografted with human CAL51 cells assessed as loss in body weight at 5 mg/kg, iv administered every 4 days for 16 days relative to control; format: organism-based; conditions: in vivo
[4] = system: CAL-51; assay: Antiproliferative activity against human CAL51 cells xenografted in SCID mouse assessed as tumor growth inhibition at 5 mg/kg, iv administered every 4 days for 16 days; format: functional, organism-based
Procedure, shortened: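 Mice bearing tumors of about 125 mm3 randomized (n = 8−10/group) and given compound intravenously at the listed doses and schedules. Tumors measured twice weekly by digital caliper on long and short axes; volume = width² × length/2.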

[5] = Metabolic stability in rat liver S9 fraction assessed as percent of compound remaining after 60 mins; format: ADME, tissue-based; conditions: read-out: Stability
[6] = Clearance in rat at 2 mg/kg, iv; format: ADME, organism-based; conditions: in vivo
[7] = Metabolic stability in human liver S9 fraction assessed as percent of compound remaining after 60 mins; format: ADME, tissue-based; conditions: read-out: Stability
[8] = Clearance in SCID mouse at 10 mg/kg, iv; format: ADME, organism-based; conditions: in vivo
[9] = Volume of distribution at steady state in rat at 2 mg/kg, iv; format: ADME, organism-based; conditions: in vivo, read-out: Vdss
[10] = Mean residence time in rat at 2 mg/kg, iv; format: ADME, organism-based; conditions: in vivo
[11] = Mean residence time in SCID mouse at 10 mg/kg, iv; format: ADME, organism-based; conditions: in vivo

Row | remaining at 1 h [5] | Structure (SMILES) | IC50 [1] | IC50 [2] | also measured
1 | 83% | CNC(=O)c1ccc(Nc2nc(OC3CCCC3)c3c(-c4ccncc4)c[nH]c3n2)c(OC)c1 | 10 µM | 0.017 µM | –
2 | 18% | CNC(=O)c1ccc(Nc2nc(OC3CCCC3)c3c(-c4ccc(CO)cc4)c[nH]c3n2)c(OC)c1 | 10 µM | 0.089 µM | –
3 | 54% | CNC(=O)c1ccc(Nc2nc(OC3CCCC3)c3c(-c4cccc(CO)c4)c[nH]c3n2)c(OC)c1 | 9.99 µM | 0.03 µM | –
4 | 84% | CNC(=O)c1ccc(Nc2nc(OC3CCCC3)c3c(-c4ccc(-c5nnc[nH]5)cc4)c[nH]c3n2)c(OC)c1 | 4.86 µM | 0.077 µM | –
5 | 76% | CNC(=O)c1ccc(Nc2nc(OC3CCCC3)c3c(-c4ccc(OC)cc4)c[nH]c3n2)c(OC)c1 | 10 µM | 0.491 µM | –
6 | 64% | CNC(=O)c1ccc(Nc2nc(OC3CCCC3)c3c(-c4ccc(-c5ncc[nH]5)cc4)c[nH]c3n2)c(OC)c1 | 1.73 µM | 0.008 µM | –
7 | 1% | CNC(=O)c1ccc(Nc2nc(OC3CCCC3)c3c(-c4ccc(O)cc4)c[nH]c3n2)c(OC)c1 | 3.32 µM | 0.013 µM | –
8 | 86% | CNC(=O)c1ccc(Nc2nc(OC3CCCC3)c3c(-c4ccccc4)c[nH]c3n2)c(OC)c1 | 10 µM | 0.496 µM | –
9 | 36% | CNC(=O)c1ccc(Nc2nc(OC3CCCC3)c3c(-c4cn[nH]c4)c[nH]c3n2)c(OC)c1 | 8.12 µM | 0.009 µM | –
10 | 59% | CNC(=O)c1ccc(Nc2nc(OC3CCCC3)c3c(-c4cccnc4)c[nH]c3n2)c(OC)c1 | 10 µM | 0.079 µM | –
11 | 84% | CNC(=O)c1ccc(Nc2nc(OC3CCCC3)c3c(-c4ccc(-c5ccn[nH]5)cc4)c[nH]c3n2)c(OC)c1 | 10 µM | 0.061 µM | –
12 | 85% | CNC(=O)c1ccc(Nc2nc(OC3CCCC3)c3c(-c4ccc5cn[nH]c5c4)c[nH]c3n2)c(OC)c1 | 10 µM | 0.338 µM | –

The remaining lines, values behind:

Row | Structure (SMILES) | remaining at 1 h [5] | IC50 [1] | IC50 [2] | also measured
13 | CNC(=O)c1ccc(Nc2nc(OC3CCCC3)c3c(-c4ccc5nc(C)oc5c4)c[nH]c3n2)c(C)c1 | – | 9.61 µM | 0.349 µM | –
14 | COc1cc(C(=O)NC(C)(C)CO)ccc1Nc1nc(OC2CCCC2)c2c(-c3ccc4nc(C)oc4c3)c[nH]c2n1 | – | 6.09 µM | 0.109 µM | –
15 | CNC(=O)c1ccc(Nc2nc(O[C@H]3CC[C@](C)(O)CC3)c3c(-c4ccc5nc(C)oc5c4)c[nH]c3n2)c(OC)c1 | – | 0.893 µM | 0.015 µM | –
16 | CC(=O)O[C@@]12CO[C@@H]1C[C@H](O)[C@@]1(C)C(=O)[C@H](O)C3=C(C)[C@@H](OC(=O)[C@H](O)[C@@H](NC(=O)OC(C)(C)C)c4ccccc4)C[C@@](O)([C@@H](OC(=O)c4ccccc4)[C@H]21)C3(C)C [DOCETAXEL ANHYDROUS] | – | – | – | Activity [3]: 20%; TGI [4]: Active
17 | CNC(=O)c1ccc(Nc2nc(O[C@H]3CCOC3)c3c(-c4ccc5nc(C)oc5c4)c[nH]c3n2)c(OC)c1 | 62% | 3.76 µM | 0.017 µM | clearance [6]: 27.4 mL/min/kg; remaining at 1 h [7]: 62%; clearance [8]: 19.1 mL/min/kg; Vd [9]: 1.6 L/kg; MRT [10]: 1 h; MRT [11]: 0.73 h
18 | CNC(=O)c1ccc(Nc2nc(OC3CCC3)c3c(-c4ccc5nc(C)oc5c4)c[nH]c3n2)c(OC)c1 | – | 10 µM | 0.047 µM | –
19 | CNC(=O)c1ccc(Nc2nc(OCCOC)c3c(-c4ccc5nc(C)oc5c4)c[nH]c3n2)c(OC)c1 | – | 3.76 µM | 0.147 µM | –
20 | COc1cc(C(=O)N2CCN(C)CC2)ccc1Nc1nc(OC2CCCC2)c2c(-c3ccc4nc(C)oc4c3)c[nH]c2n1 | – | 3.21 µM | 0.037 µM | –
21 | COc1cc(C(=O)N2CCOCC2)ccc1Nc1nc(OC2CCCC2)c2c(-c3ccc4nc(C)oc4c3)c[nH]c2n1 | – | 6.39 µM | 0.351 µM | –
22 | COc1cc(C(=O)N(C)C)ccc1Nc1nc(OC2CCCC2)c2c(-c3ccc4nc(C)oc4c3)c[nH]c2n1 | – | 8.31 µM | 0.113 µM | –
23 | CNC(=O)c1ccc(Nc2nc(OC3CCCC3)c3c(-c4ccc5nc[nH]c5c4)c[nH]c3n2)c(OC)c1 | 46% | 0.158 µM | 0.017 µM | –
24 | CNC(=O)c1ccc(Nc2nc(OC3CCCC3)c3c(-c4cc[nH]n4)c[nH]c3n2)c(OC)c1 | 53% | 10 µM | 0.46 µM | –
25 | CNC(=O)c1ccc(Nc2nc(O)c3c(-c4ccc5nc(C)oc5c4)c[nH]c3n2)c(OC)c1 | – | 10 µM | 10 µM | –
26 | CNC(=O)c1ccc(Nc2nc(OC3CCCC3)c3c(-c4cccc(O)c4)c[nH]c3n2)c(OC)c1 | – | 10 µM | 0.071 µM | –
27 | COc1ccccc1Nc1nc(OC2CCCC2)c2c(-c3ccc4nc(C)oc4c3)c[nH]c2n1 | – | 10 µM | 0.771 µM | –
28 | CNC(=O)c1ccc(Nc2nc(OC(C)C)c3c(-c4ccc5nc(C)oc5c4)c[nH]c3n2)c(OC)c1 | 69% | 0.946 µM | 0.04 µM | clearance [6]: 33.9 mL/min/kg; remaining at 1 h [7]: 78%; clearance [8]: 7.71 mL/min/kg; Vd [9]: 7.2 L/kg; MRT [10]: 3.5 h; MRT [11]: 4.8 h
29 | CNC(=O)c1ccc(Nc2nc(OC3CCOCC3)c3c(-c4ccc5nc(C)oc5c4)c[nH]c3n2)c(OC)c1 | 75% | 10 µM | 0.02 µM | clearance [6]: 22.6 mL/min/kg; remaining at 1 h [7]: 70%; clearance [8]: 67.6 mL/min/kg; Vd [9]: 3.8 L/kg; MRT [10]: 2.9 h; MRT [11]: 1.8 h
30 | COc1cc(C(=O)NC2COC2)ccc1Nc1nc(OC2CCCC2)c2c(-c3ccc4nc(C)oc4c3)c[nH]c2n1 | 91% | 10 µM | 0.123 µM | clearance [6]: 13 mL/min/kg; remaining at 1 h [7]: 79%; clearance [8]: 14.3 mL/min/kg; Vd [9]: 3.7 L/kg; MRT [10]: 4.7 h; MRT [11]: 1.4 h
31 | CNC(=O)c1ccc(Nc2nc(OC3COC3)c3c(-c4ccc5nc(C)oc5c4)c[nH]c3n2)c(OC)c1 | – | 0.243 µM | 0.008 µM | –
32 | CNC(=O)c1ccc(Nc2nc(O[C@H]3CC[C@@](C)(O)CC3)c3c(-c4ccc5nc(C)oc5c4)c[nH]c3n2)c(OC)c1 | 76% | 10 µM | 0.008 µM | clearance [6]: 17.6 mL/min/kg; remaining at 1 h [7]: 65%; clearance [8]: 52.2 mL/min/kg; Vd [9]: 2.9 L/kg; MRT [10]: 2.9 h; MRT [11]: 1 h
33 | COc1cc(C(=O)NCC(C)(C)O)ccc1Nc1nc(OC2CCCC2)c2c(-c3ccc4nc(C)oc4c3)c[nH]c2n1 | – | 10 µM | 0.061 µM | –
34 | CNC(=O)c1ccc(Nc2nc(OCCO)c3c(-c4ccc5nc(C)oc5c4)c[nH]c3n2)c(OC)c1 | – | 0.694 µM | 0.056 µM | –
35 | CNC(=O)c1ccc(Nc2nc(OC3CCCC3)c3c(-c4ccc5oc(C)nc5c4)c[nH]c3n2)c(OC)c1 | 86% | 10 µM | 0.642 µM | –
